# Screens as filed in PubChem.
# APP 5'UTR act: APP 5'UTR luciferase reporter activation. SH-SY5Y APP 5'UTR luciferase reporter, luminescence; zero percent = DMSO vehicle wells. activation, % at 2 µM. hit rate 1% among 190,000. AID 1276;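 active = activation above a set limit, based on mean plus 3 SD of controls, cut at about 140% in these data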
# FLuc inh counter: inhibits firefly luciferase, flagging false hits in luciferase inhibition screens. P08659. ATPLite firefly luciferase biochemical luminescence, 10 min. inhibition, % at 10 µM. hit rate 1.5% among 200,000. AID 1006;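 active = inhibition above about 50% when tested at 10 µM, limit read from the data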
# Target sequence (P08659 whole entry, looked up): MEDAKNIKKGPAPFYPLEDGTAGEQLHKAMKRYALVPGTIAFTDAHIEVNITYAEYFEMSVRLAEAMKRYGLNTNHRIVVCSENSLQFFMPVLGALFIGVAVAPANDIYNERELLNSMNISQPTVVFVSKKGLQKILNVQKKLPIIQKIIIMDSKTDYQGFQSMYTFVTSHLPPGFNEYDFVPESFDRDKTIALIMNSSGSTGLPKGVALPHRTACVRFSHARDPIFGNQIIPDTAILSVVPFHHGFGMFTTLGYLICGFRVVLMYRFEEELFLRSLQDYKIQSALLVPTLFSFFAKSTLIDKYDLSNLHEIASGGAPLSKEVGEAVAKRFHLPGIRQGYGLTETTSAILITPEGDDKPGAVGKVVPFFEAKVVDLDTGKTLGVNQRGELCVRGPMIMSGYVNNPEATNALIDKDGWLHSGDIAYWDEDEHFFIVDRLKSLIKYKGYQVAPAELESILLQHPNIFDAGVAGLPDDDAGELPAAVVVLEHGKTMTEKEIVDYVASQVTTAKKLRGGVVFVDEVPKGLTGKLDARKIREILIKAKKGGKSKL
# STAT1 activator: increases IFN-gamma driven STAT1 reporter signal; NIH 3T3 STAT1-luciferase reporter, luminescence; 100% = IFN-gamma alone, no compound; activation (% of control), % at 5.5 µM; hit rate 2.6% among 200,000;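 active = activation above the screen-wide mean activation plus 3 SD, cut at about 130% in these data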
# FLuc act counter: affects firefly luciferase, flagging false hits in luciferase stimulation screens; activation factor at 10 µM; 200,000 tested, under 10 active; AID 1027; ATPlite luciferase biochemical, luminescence, 10 min; 0 = ATP-free wells, 1 = DMSO control;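 active = luciferase activation factor, scaled between plate controls, of at least 2 with compound at 10 µM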
#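 Material: Luciferase/luciferin reagent mix; Doses: test compounds dosed from 2 mM stocks in 100% DMSO; Schedule: 10 min incubation after luciferase reagent addition, room temperature; Measured by: luminescence from luciferase reaction; Read-out: luminescence gain marking luciferase activators.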
# NF-kB expr up: NF-kB expression increase, human neuronal cells | NF-kB reporter expression; active compounds read high | fold change at 12.5 µM | hit rate 1.6% among 190,000 | AID 1239; in the data active = fold change above about 3.3
# A number is an active result; - = inactive; . = no result shown. Most compounds without a hit are left out; they make up all but 4.1% or so of the library.
SMILES,APP 5'UTR act,FLuc inh counter,STAT1 activator,FLuc act counter,NF-kB expr up
Cc1cccc(-c2noc(Cc3ccccc3)n2)c1,-,-,135,-,-
Cc1ccc(Nc2nnc(SCC3CCCCO3)s2)cc1 (stereo unspecified),-,-,-,-,-
Cc1csc2nc(CNC(=O)C3CCCCC3)cn12,-,-,-,-,-
CCC(=O)Oc1ccc(-c2nc(-c3cccnc3)no2)cc1,-,61,-,-,-
Clc1ccc(-c2ccc(SCc3ccccn3)nn2)cc1,-,-,145,-,-
O=[N+]([O-])c1ccc(/C=C/c2ccc3ccccc3n2)cc1,165,76,-,-,5.2
Cc1ccc(C(=O)CC(=O)c2cc(Cl)ccc2O)cc1,-,-,-,-,4.3
O=C(O/N=C1\CCCc2ccccc21)c1cccc(Cl)c1,-,-,-,-,-
COc1cc(/C=C/[N+](=O)[O-])ccc1OCc1cccc(C(=O)O)c1,-,-,-,-,4.4
O=C(/C=C/c1ccccc1)N1CCCN(C(=O)/C=C/c2ccccc2)CC1,-,-,-,-,-
COc1ccccc1Nc1nnc(SCC2CCCCO2)s1 (stereo unspecified),176,86,-,-,5.2
CC(C)N(C(=O)COC(=O)c1ccc(Cl)nc1)C(C)C,-,-,-,-,-
NC(=O)C1CCN(C(=O)CSc2nc3c(c(-c4ccccc4)n2)CCCC3)CC1,-,-,-,-,-
CCCC(=O)Nc1cc(-c2nc3ncccc3o2)ccc1C,-,-,-,-,-
c1ccc(-c2noc(-c3ccncc3)n2)nc1,-,-,-,-,-
O=C(NC1CCCCCC1)c1c2c(nc3ccccc13)CCN(Cc1ccccc1)C2,-,-,-,-,-
Cn1/c(=N/N=C/c2ccc([N+](=O)[O-])cc2)sc2ccccc21,-,-,132,-,-
O=S(=O)(NC1CCCC1)c1ccc(S(=O)(=O)N(Cc2cccs2)CC2CCCO2)cc1 (stereo unspecified),-,-,-,-,-
COc1cc(/C=N/Nc2nc(Nc3ccccc3)nc(N3CCCCC3)n2)ccc1OCC(=O)O,-,51,-,-,-
COc1cc(/C=C/c2noc(-c3ccccc3O)n2)cc(OC)c1OC,-,-,-,-,-
COc1ccc(-c2cc(=Nc3ccc(C)cc3)c3ccccc3o2)cc1,-,-,-,-,-
O=C(CCC1CCCC1)Nc1ccc(OCC(=O)N2CCOCC2)cc1,-,73,-,-,-
CN1CCN(Cc2nc3c(c(=O)[nH]c(=O)n3C)n2CCc2ccccc2)CC1,-,-,-,-,-
Cc1nc(N2CCCCC2)c2c(C)c(C(=O)Nc3cccc(C(F)(F)F)c3)sc2n1,-,-,-,-,-
COC(=O)c1ccc(-c2nc(-c3cccs3)no2)cc1,136,72,-,-,-
SMILES,APP 5'UTR act,FLuc inh counter,STAT1 activator,FLuc act counter,NF-kB expr up
c1ccc(-c2noc(-c3cccnc3)n2)nc1,-,-,129,-,-
Nc1[nH]c(N=NC(=O)c2ccc(F)cc2)c2ccccc12,-,55,-,-,-
O=C1/C(=C/c2cccs2)Cc2ccccc21,-,58,-,-,-
O=C(Nc1ccccc1)OCCOc1ccccc1,-,-,132.5,-,4.48
O=C(NC(=S)Nc1ccccn1)c1ccco1,-,-,132,-,-
O=P(CCO)(c1ccccc1)c1ccccc1,-,-,-,-,-
CCOc1ccc(OCc2ccc(C(=O)OCc3ccccn3)o2)cc1,-,-,-,-,4.43
Cc1nnc(SCC(=O)Nc2ccccc2NC(=O)CSc2nnc(C)s2)s1,-,-,-,-,-
O=C(COc1ccccc1)Nc1ccc(Cl)cc1Cl,-,50,134,-,3.5
Cc1cc(F)ccc1S(=O)(=O)N1CCCOC1CNC(=O)C(=O)NCc1ccco1 (stereo unspecified),-,-,-,-,-
CC(=O)c1ccc(Nc2cc(C)nc3ccccc23)cc1,-,-,-,-,-
Cc1c(C(=O)NC(=S)Nc2ccc(NC(=O)c3cccs3)cc2)cccc1[N+](=O)[O-],-,.,-,.,.
Cc1ccc(C=C2C(=O)c3ccccc3C2=O)s1,-,75,-,-,-
CC(C)(C)c1ccc(CS(=O)CC(O)CO)cc1 (stereo unspecified),-,-,-,-,-
COc1ccccc1-c1nnc2n1N=C(c1ccc(O)c(O)c1)CS2,-,-,-,-,3.4
COC(=O)c1c(-c2ccccc2)csc1N1C(=O)Nc2ccccc2N1O,-,71,-,-,-
CCc1ccc(NC(=O)c2onc(C)c2Cl)cc1,135,-,143,-,6
CNC(=S)N/N=C/c1c(C)nn(-c2cccc(Cl)c2)c1Cl,-,-,-,-,-
C=CCn1c(COc2ccccc2F)nnc1SCCN1C(=O)c2ccccc2C1=O,-,-,-,-,-
COCCN(C(=O)CN1CCCc2ccccc21)c1c(N)n(Cc2ccccc2)c(=O)[nH]c1=O,-,-,-,-,-
CC1CC(C)(C)NC(=S)N1CCCC(=O)Nc1ccc2c(c1)OCCO2 (stereo unspecified),-,-,137,-,-
Cc1nc2ccc(-c3nc4ccccc4[nH]3)cc2[nH]1,155,77,-,-,3.5
O=S(=O)(c1ccc(S(=O)(=O)N(Cc2cccs2)CC2CCCO2)cc1)N1CCCCC1 (stereo unspecified),-,-,129.0,-,-
CCCCNC(=O)C1CC(c2cccc([N+](=O)[O-])c2)=NO1 (stereo unspecified),-,-,140,-,3.5
CC(=O)c1ccc(Nc2nc(=O)c3cccnc3s2)cc1,-,-,136,-,3.9
SMILES,APP 5'UTR act,FLuc inh counter,STAT1 activator,FLuc act counter,NF-kB expr up
CC(Oc1ccccc1)C(=O)NC1=NCCS1 (stereo unspecified),-,-,134,-,.
CCN(CC)CCNC(=O)CNC(=S)N(CCCN1CCOCC1)Cc1cccs1,-,-,-,-,-
Cc1cccc(OCCCC(=O)Nc2ccc(N(C)C)cc2)c1,-,-,145,-,-
COc1ccc(C=C(c2nc3ccccc3s2)c2nc3ccccc3s2)cc1O,-,-,-,-,-
O=C(COc1ccccc1Cl)NCCc1ccc2c(c1)OCCO2,-,-,-,-,-
COc1cc(OC)cc(C(=O)Nn2c(C)nc3ccccc3c2=O)c1,-,-,-,-,-
COc1ccccc1Nc1nnc(SCC(=O)N2CCCC2)s1,-,-,-,-,-
CCOC(=O)c1ccc(-c2ccc(CO)o2)cc1,-,-,128.7,-,-
CC(=O)N(CCP(=O)(c1ccccc1)c1ccccc1)Cc1ccco1,-,-,-,-,-
COc1ccc(/C=C/C(=O)c2ccccn2)cc1,-,96,-,-,-
O=c1c2ccccc2nc2c3ccccc3c(Cl)nn12,-,-,-,-,-
Nc1ccc2nc(SCc3cccc(F)c3)sc2c1,-,-,-,-,6.1
O=C(Nc1ccc2c(c1)OCCO2)NC12CC3CC(CC(C3)C1)C2,-,-,142,-,-
O=C(c1ccco1)N1c2ccccc2Sc2ccccc21,-,-,-,-,-
O=C(Nc1nccs1)C12CC3CC(C1)CC(C(=O)Nc1nccs1)(C3)C2,-,-,-,-,-
CCNS(=O)(=O)c1ccc(NC(=O)c2cccnc2)cc1,-,-,-,-,-
